RAD54 inh: inhibitors of human RAD54 branch migration. Q92698. RAD54 Holliday junction branch migration, FAM/BHQ fluorescence. inhibition, % at 10.4 µM. 0.14% of 360,000 active. AID 602329;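 active means mean normalized replicate activity at least 40 and at least half of replicates scoring 40 or more; inconclusive means only one of the two criteria met; inactive means mean below 40 and under half of replicates reaching 40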;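 further: 0% = median of neutral control wells and 100% = median of positive control wells; inhibitors cause a drop in the FAM fluorescence signal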
SR-BI uptake up: enhances SR-BI lipid uptake from DiI-HDL; CHO ldlA[mSR-BI] cells, DiI-HDL uptake fluorescence, 3 h; 100 = double the neutral-control signal; 0.096% of 320,000 active; activation, % at 12.5 µM;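 active means mean replicate activation of at least 60% and every replicate at or above 60%; inconclusive means mean or all-replicate condition met, but not both; inactive means mean below 60% and not all replicates reaching 60%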;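 further: 0% = median plate neutral-control signal and 100% = twice that signal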
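material = CHO ldlA[mSR-BI] cells | medium = Ham's F12 with 0.5% BSA, HEPES 25 mM, pH 7.4 | reagent = fluorescent DiI-HDL, 10 µg/mL final | compound dosing = single-point compound dose | incubation = 3 h, 37 °C | measured by = bottom-read fluorescence, 550/595 nm | measure = HDL uptake via cellular fluorescence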
SR-BI HDL uptake: blocks mouse SR-BI lipid uptake from DiI-HDL | Q61009 | ldlA[mSR-BI] CHO cells, DiI-HDL uptake fluorescence, 3 h | inhibition, % at 12.5 µM | 0.96% of 320,000 active;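 active means mean replicate inhibition of at least 70% and a set share of replicates each scoring 70 or more; inconclusive means meets just one of the two criteria; inactive means fails both criteria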;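 further: 0% = median of neutral control wells and 100% = median of positive control wells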
Target sequence (Q61009 whole entry, looked up): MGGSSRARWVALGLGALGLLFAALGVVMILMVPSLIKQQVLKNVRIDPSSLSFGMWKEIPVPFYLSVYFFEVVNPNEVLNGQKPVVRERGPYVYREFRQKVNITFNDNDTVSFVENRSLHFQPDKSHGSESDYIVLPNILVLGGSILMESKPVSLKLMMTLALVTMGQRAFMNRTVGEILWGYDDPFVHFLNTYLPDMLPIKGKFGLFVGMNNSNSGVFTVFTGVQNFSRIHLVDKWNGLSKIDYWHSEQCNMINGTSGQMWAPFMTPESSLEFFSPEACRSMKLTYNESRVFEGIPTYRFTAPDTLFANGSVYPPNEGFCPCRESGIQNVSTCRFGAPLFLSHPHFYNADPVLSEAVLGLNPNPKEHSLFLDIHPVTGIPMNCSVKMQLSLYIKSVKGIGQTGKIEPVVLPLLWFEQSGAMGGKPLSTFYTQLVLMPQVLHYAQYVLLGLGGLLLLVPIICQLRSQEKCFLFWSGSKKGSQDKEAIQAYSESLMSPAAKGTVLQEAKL
PvdQ inh: P. aeruginosa PvdQ acylase inhibition; inhibition, % at 10 µM; AID 488965; purified PvdQ acylase, fluorescence plate reader; 0.063% of 340,000 active; in the data active means inhibition above about 30%, passing the limit was not always enough; inconclusive means no clear call, values can overlap the other calls;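 further: 0% = vehicle neutral wells and 100% = reference inhibitor wells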
S100A4 inh HTS: inhibitors of human S100A4 binding to myosin IIA peptide; P26447; S100A4/TAMRA-MyoIIA peptide fluorescence polarization; inhibition, % at 10.7 µM; 0.14% of 360,000 active;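 active means mean inhibition of at least 70% across replicates, with every replicate also reaching that level; inconclusive means mean inhibition reaches 70% but some replicates fall short; inactive means mean inhibition below 70%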
Target sequence (P26447 whole entry, looked up): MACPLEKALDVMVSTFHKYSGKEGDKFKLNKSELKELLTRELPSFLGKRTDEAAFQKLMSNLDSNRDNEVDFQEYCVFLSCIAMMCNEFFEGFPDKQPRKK
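Test system – S100A4 monomer (human) · Compound – single-point compound testing · Schedule – 5 min incubation before reading · Probe or stimulus – TAMRA-labelled myosin IIA heavy-chain peptide probe, 5 nM · Benchmarks – neutral control DMSO, positive control TFP · Medium – Calcium-containing HEPES buffer, pH 7.2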
dFosB act-1: enhances mouse delta FosB homodimer DNA binding. activation, % at 25 µM. 0.99% of 340,000 active. P13346. purified delta FosB, TAMRA-CDK5 oligo fluorescence polarization; percent of positive-control signal above neutral wells. AID 493131;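 active means mean activation above about 17%, with every replicate also reaching it, limit read from the data, passing the limit was not always enough; inconclusive means only one of the two conditions met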
dFosB act-2: enhances mouse delta FosB homodimer binding to DNA. 2,400 tested, under 10 active. activation, % at 24.9 µM. AID 588690. purified delta FosB, TAMRA-CDK5 oligo fluorescence polarization; normalised: neutral wells 0, positive control 100. shares compounds with dFosB act-1;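 active means highest replicate activation at or above 34% and every replicate reaching that threshold; inconclusive means meets only one of the two criteria; inactive means meets neither criterion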;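 further: higher polarization means more probe DNA bound by delta FosB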
The depositor's hits bear a star; ? = inconclusive; . = no result shown. Sampled rows, rich in hits. Any-hit rate of the full collection: about 1.6%.

SMILES	RAD54 inh	SR-BI uptake up	SR-BI HDL uptake	PvdQ inh	S100A4 inh HTS	dFosB act-1	dFosB act-2
Cc1ccc(-c2nnn(CC(=O)N(Cc3ccccc3)C(C(=O)NC3CCCC3)c3ccncc3)n2)o1 (stereo unspecified)	-7	-2	2	-13	-9	33*	0
CC(=O)Nc1ccc2c(c1)-c1ccc(F)cc1C2	.	6	-6	-11	2	-5	.
COc1cc(NC(=O)c2ccc(Cl)cc2Cl)ccc1-c1cc2ccccc2oc1=O	5	-84	84*	-12	.	24*	6
O=S(=O)(Cc1ccccc1)c1ccccc1-c1nnc(-c2ccccc2)o1	3	-22	22	-13	.	32*	6
Cc1cc(C)c2c(N)c(C(=O)c3ccc(Cl)c(Cl)c3)sc2n1	.	-21	21	1	-12	37*	4
O=[N+]([O-])c1ccccc1S(=O)(=O)N1CCN(Cc2ccc(OCCO)cc2)CC1	-1	.	.	.	6	.	.
CN1C(=O)c2cc(NC(=O)c3cnccn3)ccc2OC[C@@H]2O[C@@H](CC(=O)O)CC[C@@H]21	-3	.	.	.	-1	.	.
Cc1c(Cc2ccccc2)sc(NC(=O)c2ccco2)c1C(N)=O	-2	-5	5	-2	.	21*	3
COc1ccc(C)cc1NC(=O)CNC(=O)Cn1ccc2ccccc2c1=O	-10	-57	57	-9	.	47*	-1
C(=N\Nc1nc(Nc2ccccc2)nc(Nc2ccccc2)n1)/c1cccnc1	.	-40	40	-11	.	65*	0
COc1ccc(NC(=O)Nc2ccc3c(c2)C(=O)N([C@@H](C)CO)C[C@@H](C)[C@H](CN(C)C(=O)Nc2c(C)noc2C)OCCCC[C@@H](C)O3)cc1	3	.	.	.	6	.	.
CCOC(CNc1ncnc2sc(-c3ccccc3)cc12)OCC	10	-24	24	-15	-18	-2	.
CC(C)NC(=O)N(C)C[C@@H]1Oc2ccc(NS(=O)(=O)c3cn(C)cn3)cc2C(=O)N([C@@H](C)CO)C[C@H]1C	7	.	.	.	8	.	.
CN(C)C(=O)c1ccc(-c2ccccc2[C@H]2[C@@H](CO)N(C(=O)C3CCCC3)[C@H]2C#N)cc1	.	.	.	.	-10	.	.
CCn1c(=S)sc2c(=O)n(CC(=O)Nc3ccc(Cl)cc3)c(C)nc21	-4	17	-17	-10	-1	?	.
COc1nc(-c2ccc(Cl)cc2)ccc1-c1noc(-c2ccco2)n1	4	-27	27	-8	.	30*	0
Cc1ccc(-c2csc(NC(=O)c3cccc(N4C(=O)CCC4=O)c3)n2)o1	-5	-62	64	-4	.	0	.
O=C(NC[C@H]1CC[C@H]2[C@H](CN2S(=O)(=O)c2ccccc2)O1)NC1CCCCC1	.	.	.	.	9	.	.
O=C(Cn1cnc2c(nnn2Cc2ccc(F)cc2)c1=O)Nc1ccc2c(c1)OCCO2	-6	-2	2	-7	0	27*	0
O=C(NCC[C@@H]1CC[C@H](NS(=O)(=O)c2ccccc2)[C@@H](CO)O1)c1cc(Cl)cc(Cl)c1	-13	.	.	.	33	.	.
O=[N+]([O-])c1ccccc1OCCOc1ccccc1[N+](=O)[O-]	.	16	-16	10	-3	23*	1
CCN1[C@@H]2c3ccc(-c4cccc(F)c4)c(=O)n3C[C@H]1[C@H](CO)[C@H]2C(=O)NCCCN(C)C	1	.	.	.	-1	.	.
C[C@@H]1CN([C@@H](C)CO)C(=O)c2cc(-c3ccc(C#N)cc3)cnc2O[C@H]1CN(C)Cc1cncnc1	5	.	.	.	12	.	.
CO[C@@H]1CN(C)C(=O)c2ccc(NC(=O)c3ccccc3)cc2OC[C@H](C)N(C(C)=O)C[C@@H]1C	.	.	.	.	41	.	.
O=C(Nc1nnc(-c2ccccc2F)s1)Nc1ccccc1F	.	16	-16	13	.	-4	.
SMILES	RAD54 inh	SR-BI uptake up	SR-BI HDL uptake	PvdQ inh	S100A4 inh HTS	dFosB act-1	dFosB act-2
COc1cccc(Cn2cnc3c(NS(=O)(=O)c4ccc(Cl)cc4)c(C)c(C)cc32)c1	1	-63	63	-9	.	17*	1
O=C(c1cccnc1)N1CC2(C1)[C@@H](c1ccccc1)[C@@H](CO)N2Cc1ccncc1	.	.	.	.	-13	.	.
O=C(Cn1c(=O)n(CC(=O)NCc2ccccc2)c2ccccc21)NCc1ccccc1	-1	10	-10	0	.	24*	-1
Cc1nn(-c2ccc(F)cc2)c(Cl)c1/C=N/NC(=O)c1cccs1	.	-18	18	-9	.	39*	-3
CCN1CCN(c2cc(N3CCc4ccccc4C3)c(F)cc2[N+](=O)[O-])CC1	.	-48	48	14	.	19*	0
O=C(C[C@H]1CC[C@@H]2[C@H](COC[C@@H](O)CN2C(=O)c2cccnc2)O1)NCc1ccc(-c2ccccc2)cc1	9	.	.	.	-27	.	.
COc1cccc(OCC(O)CN2CCC(CN3C(=O)c4cccc5cccc(c45)C3=O)CC2)c1 (stereo unspecified)	.	-38	38	-4	-3	46*	3
Cc1ccc(C)c(N=Nc2nc3ccccc3n2C)c1	6	-37	37	15	.	-19	.
Cc1ccc(C2(C(F)(F)F)NC(=O)N3C(=C2C#N)Nc2ccccc23)cc1 (stereo unspecified)	6	15	-15	-9	.	23*	6
Cc1ccc(CNC(=O)c2ccc(N3CCC4(CC3)CC(c3cccc(Br)c3)=NO4)c(NC(=O)c3ccc(Br)cc3)c2)cc1	-4	-2	2	-6	-7	9	.
COc1cc(NC(=O)COc2ccccc2[N+](=O)[O-])ccc1NC(=O)c1ccco1	-1	-56	56	-12	-2	34*	3
O=[N+]([O-])c1ccc2[nH]cc(S(=O)(=O)N3CCN(c4cccc(Cl)c4)CC3)c2c1	0	-10	10	-1	3	26*	4
COc1ccc(NC(=O)CC2C(=O)N(c3ccc(OC)cc3)C(=S)N2NC(=O)c2cccc(F)c2)cc1 (stereo unspecified)	.	28	-28	-4	.	0	.
COc1ccc(-c2ccc3c(c2)C2CC3CCN2C(=O)OCc2ccccc2)cc1 (stereo unspecified)	-12	12	-12	-12	-3	-4	.
